Two compounds from paper PMC5557401 (Drug Design, Development and Therapy, 2017) can be followed below.

One data set concerns A-549 cells. Briefly: Cell cycle effects and total cell number. The class given is cell-based, human. The conditions noted are these: A-549, 24 and 48 h of incubation. The procedure, abridged:
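A-549 lung adenocarcinoma cells were exposed to a concentration range from under 100 nM to 50 μM for 24 and 48 h. Cells were immunofluorescently imaged for phosphorylated Rb and total DNA content per cell to assign cell-cycle phase and total cell number. IC50 was derived for the reduction in total cell number.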

The nature of data set [1]: In vitro metabolism with rat liver microsomes, LC-MS. Type of data set: in vitro ADME. The conditions noted are these: incubation with rat liver microsomes, phase I.

For `COc1ccc(-c2nc(NN=C3C(=O)Nc4ccc(Br)cc43)c3ccccc3n2)cc1OC` [Compound 7d, 5-Bromo-3-(2-(2-(3,4-dimethoxyphenyl)quinazolin-4-yl) hydrazono)indolin-2-one], the Cell cycle effects result in the data set with A-549 cells is recorded as “no effects on the tested parameters”. Further, the “Metabolic reaction (in vitro RLMs metabolites)” value in data set [1] was “demethylation”.
As to `CCN(CC)CCNC(=O)c1c(C)[nH]c(/C=C2\C(=O)Nc3ccc(F)cc32)c1C` [Sunitinib, reference compound], the Cell cycle effects entry in the data set with A-549 cells is listed as “reduction in the percentage of cells in G1, with corresponding increases in S or G2/M phases”.
